Experimental data: ChEMBL document CHEMBL1121885, “Inhibition of inosinic acid dehydrogenase by 8-substituted purine nucleotides” (J Med Chem, 1981)

Each compound was assayed against T1, Inosine-5'-monophosphate dehydrogenase (Escherichia coli K-12, UniProt P0ADG7) (assay: Inhibition of inosine monophosphate dehydrogenase in Escherichia coli).
T1 sequence (P0ADG7 whole entry): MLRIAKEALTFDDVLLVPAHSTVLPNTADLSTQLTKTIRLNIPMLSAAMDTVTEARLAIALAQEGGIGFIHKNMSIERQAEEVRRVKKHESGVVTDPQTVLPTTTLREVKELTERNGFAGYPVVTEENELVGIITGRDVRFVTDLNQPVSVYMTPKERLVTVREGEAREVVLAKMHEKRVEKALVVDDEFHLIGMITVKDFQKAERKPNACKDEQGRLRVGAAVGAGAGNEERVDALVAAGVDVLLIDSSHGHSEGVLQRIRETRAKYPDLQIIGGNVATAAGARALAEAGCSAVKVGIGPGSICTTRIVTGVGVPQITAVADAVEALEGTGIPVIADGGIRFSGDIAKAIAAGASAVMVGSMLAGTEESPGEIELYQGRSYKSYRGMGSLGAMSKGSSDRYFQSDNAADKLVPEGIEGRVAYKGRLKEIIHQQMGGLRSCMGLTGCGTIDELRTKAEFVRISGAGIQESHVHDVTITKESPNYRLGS
In short: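 E. coli B IMP-DH (0-40% ammonium sulfate fraction of frozen paste, redissolved in 0.05 M Tris pH 8.5). Enzyme-started, 25 °C, NADH rise at 360 nm; Ki from weighted fit to linear competitive equation.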

SMILES | Ki [µM]
Nc1ncnc2c1nc(SCc1ccc(C(=O)O)cc1)n2C1O[C@H](COP(=O)(O)O)[C@@H](O)[C@H]1O (some centres not stated) | 196
Nc1ncnc2c1nc(Br)n2[C@@H]1O[C@H](COP(=O)(O)O)[C@@H](O)[C@H]1O | 161
Nc1ncnc2c1nc(SCc1ccc(Cl)cc1)n2C1O[C@H](COP(=O)(O)O)[C@@H](O)[C@H]1O (some centres not stated) | 53
CC(C)(C)c1ccc(CSc2nc3c(=O)[nH]cnc3n2C2O[C@H](COP(=O)(O)O)[C@@H](O)[C@H]2O)cc1 (some centres not stated) | 129
Nc1ncnc2c1nc(NCc1ccccc1)n2C1O[C@H](COP(=O)(O)O)[C@@H](O)[C@H]1O (some centres not stated) | 275
O=c1[nH]cnc2c1nc(SCc1ccc(Cl)cc1)n2C1O[C@H](COP(=O)(O)O)[C@@H](O)[C@H]1O (some centres not stated) | 29
O=P(O)(O)OC[C@H]1OC(n2c(Sc3ccccc3)nc3c(O)ncnc32)[C@H](O)[C@@H]1O (some centres not stated) | 68
Nc1ncnc2c1nc(Sc1ccc(Cl)cc1)n2C1O[C@H](COP(=O)(O)O)[C@@H](O)[C@H]1O (some centres not stated) | 70
Nc1ncnc2c1nc(SCc1cc([N+](=O)[O-])cc([N+](=O)[O-])c1)n2C1O[C@H](COP(=O)(O)O)[C@@H](O)[C@H]1O (some centres not stated) | 21
N#Cc1ccc(CSc2nc3c(O)ncnc3n2C2O[C@H](COP(=O)(O)O)[C@@H](O)[C@H]2O)cc1 (some centres not stated) | 19
COc1ccc(CSc2nc3c(=O)[nH]cnc3n2C2O[C@H](COP(=O)(O)O)[C@@H](O)[C@H]2O)cc1 (some centres not stated) | 41
Nc1ncnc2c1nc(Sc1ccccc1)n2C1O[C@H](COP(=O)(O)O)[C@@H](O)[C@H]1O (some centres not stated) | 137
O=[N+]([O-])c1ccc(CSc2nc3c(O)ncnc3n2C2O[C@H](COP(=O)(O)O)[C@@H](O)[C@H]2O)cc1 (some centres not stated) | 26
COc1ccc(CSc2nc3c(N)ncnc3n2C2O[C@H](COP(=O)(O)O)[C@@H](O)[C@H]2O)cc1 (some centres not stated) | 84
Nc1ncnc2c1nc(SCc1ccc(F)cc1)n2C1O[C@H](COP(=O)(O)O)[C@@H](O)[C@H]1O (some centres not stated) | 74
O=c1[nH]cnc2c1nc(Sc1cccc(C(F)(F)F)c1)n2C1O[C@H](COP(=O)(O)O)[C@@H](O)[C@H]1O (some centres not stated) | 105

SMILES | Ki [µM]
O=P(O)(O)OC[C@H]1OC(n2c(NCc3ccccc3)nc3c(O)ncnc32)[C@H](O)[C@@H]1O (some centres not stated) | 236
CCCCCSc1nc2c(N)ncnc2n1C1O[C@H](COP(=O)(O)O)[C@@H](O)[C@H]1O (some centres not stated) | 84
Nc1ncnc2c1nc(SCc1ccc([N+](=O)[O-])cc1)n2C1O[C@H](COP(=O)(O)O)[C@@H](O)[C@H]1O (some centres not stated) | 52
O=[N+]([O-])c1ccc(CCSc2nc3c(O)ncnc3n2C2O[C@H](COP(=O)(O)O)[C@@H](O)[C@H]2O)cc1 (some centres not stated) | 54
Nc1ncnc2c1nc(SCCc1ccc([N+](=O)[O-])cc1)n2C1O[C@H](COP(=O)(O)O)[C@@H](O)[C@H]1O (some centres not stated) | 68
Nc1ncnc2c1nc(SCCCc1ccccc1)n2C1O[C@H](COP(=O)(O)O)[C@@H](O)[C@H]1O (some centres not stated) | 64
Nc1ncnc2c1nc(SCc1ccc([N+](=O)[O-])cc1Cl)n2C1O[C@H](COP(=O)(O)O)[C@@H](O)[C@H]1O (some centres not stated) | 17
O=c1[nH]cnc2c1nc(SCc1ccccc1)n2C1O[C@H](COP(=O)(O)O)[C@@H](O)[C@H]1O (some centres not stated) | 46
Nc1ncnc2c1nc(SCc1cccc([N+](=O)[O-])c1)n2C1O[C@H](COP(=O)(O)O)[C@@H](O)[C@H]1O (some centres not stated) | 47
CC(C)(C)c1ccc(CSc2nc3c(N)ncnc3n2C2O[C@H](COP(=O)(O)O)[C@@H](O)[C@H]2O)cc1 (some centres not stated) | 130
O=c1[nH]cnc2c1nc(Br)n2C1O[C@H](COP(=O)(O)O)[C@@H](O)[C@H]1O (some centres not stated) | 271
Nc1ncnc2c1nc(S)n2C1O[C@H](COP(=O)(O)O)[C@@H](O)[C@H]1O (some centres not stated) | 98
Nc1ncnc2c1nc(SCCc1ccccc1)n2C1O[C@H](COP(=O)(O)O)[C@@H](O)[C@H]1O (some centres not stated) | 91
Nc1ncnc2c1nc(SCc1ccccc1)n2C1O[C@H](COP(=O)(O)O)[C@@H](O)[C@H]1O (some centres not stated) | 124
N#Cc1ccc(CSc2nc3c(N)ncnc3n2C2O[C@H](COP(=O)(O)O)[C@@H](O)[C@H]2O)cc1 (some centres not stated) | 58
Nc1ncnc2c1ncn2[C@@H]1O[C@H](COP(=O)(O)O)[C@@H](O)[C@H]1O [ADENOSINE PHOSPHATE] | 450
